Assay results taken from ChEMBL document CHEMBL3877306, “Triazole Ureas Act as Diacylglycerol Lipase Inhibitors and Prevent Fasting-Induced Refeeding” (J Med Chem, 2017).

Experiments:
[1] = target: T1, Monoacylglycerol lipase ABHD6 (Homo sapiens, UniProt Q9BV23); test: Inhibition of human ABHD6 using 2-AG as natural substrate by fluorescence based assay
T1 sequence (Q9BV23 whole entry): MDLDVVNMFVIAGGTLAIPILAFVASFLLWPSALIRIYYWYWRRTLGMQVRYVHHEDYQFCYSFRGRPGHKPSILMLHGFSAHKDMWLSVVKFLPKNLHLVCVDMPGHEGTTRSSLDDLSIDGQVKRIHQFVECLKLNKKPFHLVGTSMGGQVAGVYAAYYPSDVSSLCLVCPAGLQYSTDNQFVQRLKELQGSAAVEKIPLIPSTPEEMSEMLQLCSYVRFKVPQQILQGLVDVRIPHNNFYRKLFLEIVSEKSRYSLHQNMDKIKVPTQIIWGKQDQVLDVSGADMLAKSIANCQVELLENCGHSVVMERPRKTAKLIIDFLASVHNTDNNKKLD
How it was run: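 Coupled fluorescence assay: 2-AG hydrolysis detected via glycerol kinase, glycerol-3-phosphate oxidase and HRP (0.2 U/mL each), 0.125 mM ATP and 10 µM Amplifu Red. Conditions: 25 µM 2-AG, 0.5% acetonitrile, 5% DMSO, ABHD6 membrane protein 40 µg/mL final. n = 4.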

[2] = target: T2, Diacylglycerol lipase-alpha (Homo sapiens, UniProt Q9Y4D2); test: Inhibition of full length recombinant human DAGLalpha expressed in HEK293T cell membranes using PNP butyrate as substrate by colorimetric assay; set-up: species or system HEK-293T
T2 sequence (Q9Y4D2 whole entry): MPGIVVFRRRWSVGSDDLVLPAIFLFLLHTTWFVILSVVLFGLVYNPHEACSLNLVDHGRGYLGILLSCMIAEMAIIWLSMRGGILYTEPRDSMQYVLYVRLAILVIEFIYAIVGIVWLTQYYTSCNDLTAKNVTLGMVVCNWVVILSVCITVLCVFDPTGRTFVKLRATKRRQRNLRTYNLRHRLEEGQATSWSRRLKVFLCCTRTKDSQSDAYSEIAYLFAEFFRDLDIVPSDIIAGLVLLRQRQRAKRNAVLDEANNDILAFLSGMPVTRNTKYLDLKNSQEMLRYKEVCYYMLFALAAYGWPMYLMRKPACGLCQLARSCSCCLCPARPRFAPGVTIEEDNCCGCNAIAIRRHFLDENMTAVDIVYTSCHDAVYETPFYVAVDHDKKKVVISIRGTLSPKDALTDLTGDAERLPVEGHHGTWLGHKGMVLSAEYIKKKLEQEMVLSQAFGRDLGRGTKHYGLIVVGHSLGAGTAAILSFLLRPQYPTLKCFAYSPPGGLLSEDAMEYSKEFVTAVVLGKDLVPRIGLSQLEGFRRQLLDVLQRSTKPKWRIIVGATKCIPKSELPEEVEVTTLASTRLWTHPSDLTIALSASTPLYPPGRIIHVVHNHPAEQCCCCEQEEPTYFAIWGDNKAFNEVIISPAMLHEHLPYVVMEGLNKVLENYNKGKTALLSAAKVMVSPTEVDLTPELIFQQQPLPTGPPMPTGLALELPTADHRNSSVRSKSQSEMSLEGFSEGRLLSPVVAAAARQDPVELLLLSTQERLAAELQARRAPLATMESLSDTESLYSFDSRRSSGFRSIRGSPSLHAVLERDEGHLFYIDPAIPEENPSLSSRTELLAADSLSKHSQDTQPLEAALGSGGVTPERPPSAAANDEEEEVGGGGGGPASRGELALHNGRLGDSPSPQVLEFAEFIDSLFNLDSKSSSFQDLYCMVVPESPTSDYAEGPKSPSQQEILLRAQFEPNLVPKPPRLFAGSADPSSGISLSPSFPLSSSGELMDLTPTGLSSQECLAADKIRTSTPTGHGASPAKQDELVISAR
How it was run: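 Membranes from HEK293T cells transiently transfected with human DAGLα (PEI transfection, harvested at 72 h), used at 0.05 µg/µL final protein in 50 mM HEPES pH 7.2. Activity was read colorimetrically from para-nitrophenylbutyrate hydrolysis. n = 4, mean ± SEM.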

[3] = target: T3, Monoacylglycerol lipase ABHD6 (Mus musculus, UniProt Q8R2Y0); test: Inhibition of MB064 probe binding to ABHD6 in mouse brain membrane proteome preincubated for 30 mins followed by MB064 probe addition measured after 20 mins by gel-based competitive activity based protein profiling assay; format: cell membranes
T3 sequence (Q8R2Y0 whole entry): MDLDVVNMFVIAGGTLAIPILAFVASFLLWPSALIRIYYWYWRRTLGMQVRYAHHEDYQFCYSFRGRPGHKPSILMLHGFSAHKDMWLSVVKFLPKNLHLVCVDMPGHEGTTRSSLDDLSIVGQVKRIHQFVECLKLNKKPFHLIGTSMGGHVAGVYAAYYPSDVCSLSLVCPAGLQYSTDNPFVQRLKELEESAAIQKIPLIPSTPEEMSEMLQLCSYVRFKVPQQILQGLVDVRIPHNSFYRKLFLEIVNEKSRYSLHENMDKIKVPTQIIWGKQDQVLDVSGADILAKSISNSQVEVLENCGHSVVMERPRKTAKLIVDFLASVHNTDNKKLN
How it was run: (§1)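 Mouse brain membrane proteome (2 mg/mL) preincubated with inhibitor or DMSO vehicle for 30 min at r.t., then labelled with MB064 at 250 nM final for 20 min at r.t. and quenched in Laemmli buffer. Fluorescent bands were quantified against vehicle set to 100%, and IC50 was taken from a variable-slope log(inhibitor) vs normalized response fit. n = 3.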

Mus musculus = species: Mus musculus; test: Selectivity ratio of IC50 for ABHD6 in mouse brain membrane proteome to IC50 for DAGLalpha in mouse brain membrane proteome; format: cell membranes
How it was run: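 Ratio of DAGLα and ABHD6 […] values, both from competitive gel ABPP in mouse brain membrane proteome. Inhibitor was preincubated 30 min at r.t., then MB064 (250 nM final) was added for 20 min. Band intensities were normalized to vehicle and fitted with a variable-slope curve. n = 3.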

[4] = target: T4, Diacylglycerol lipase-alpha (Mus musculus, UniProt Q6WQJ1); test: (§2) Inhibition of MB064 probe binding to DAGLalpha in mouse brain membrane proteome preincubated for 30 mins followed by MB064 probe addition measured after 20 mins by gel-based competitive activity based protein profiling assay; format: cell membranes; how it was run: as §1
T4 sequence (Q6WQJ1 whole entry): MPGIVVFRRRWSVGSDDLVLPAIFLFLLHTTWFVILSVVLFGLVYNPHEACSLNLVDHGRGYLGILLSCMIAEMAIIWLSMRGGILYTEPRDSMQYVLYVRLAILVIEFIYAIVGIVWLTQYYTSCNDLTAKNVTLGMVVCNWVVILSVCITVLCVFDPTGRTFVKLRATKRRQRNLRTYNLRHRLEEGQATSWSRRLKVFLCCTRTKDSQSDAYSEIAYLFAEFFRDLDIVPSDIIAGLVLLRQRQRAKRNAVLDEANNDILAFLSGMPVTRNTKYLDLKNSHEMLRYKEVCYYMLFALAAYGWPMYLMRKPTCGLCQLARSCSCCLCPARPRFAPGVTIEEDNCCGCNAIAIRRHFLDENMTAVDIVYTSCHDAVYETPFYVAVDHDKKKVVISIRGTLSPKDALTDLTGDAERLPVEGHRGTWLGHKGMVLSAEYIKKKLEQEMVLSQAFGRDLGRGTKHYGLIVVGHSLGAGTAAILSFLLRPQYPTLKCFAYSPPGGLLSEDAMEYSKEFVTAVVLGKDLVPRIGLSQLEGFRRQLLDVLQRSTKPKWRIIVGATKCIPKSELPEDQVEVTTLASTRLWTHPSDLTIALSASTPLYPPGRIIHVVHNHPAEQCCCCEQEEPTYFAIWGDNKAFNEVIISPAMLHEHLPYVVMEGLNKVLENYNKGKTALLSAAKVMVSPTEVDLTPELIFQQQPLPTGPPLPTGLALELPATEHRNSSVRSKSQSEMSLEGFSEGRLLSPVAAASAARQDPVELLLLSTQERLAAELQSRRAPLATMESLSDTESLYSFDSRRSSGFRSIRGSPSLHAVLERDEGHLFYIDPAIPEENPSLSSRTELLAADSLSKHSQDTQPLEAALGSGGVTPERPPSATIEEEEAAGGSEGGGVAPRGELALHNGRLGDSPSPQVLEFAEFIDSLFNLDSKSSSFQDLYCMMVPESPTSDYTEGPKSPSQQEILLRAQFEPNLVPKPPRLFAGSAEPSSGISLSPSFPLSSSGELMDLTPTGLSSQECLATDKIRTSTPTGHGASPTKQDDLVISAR

[5] = target: T5, Diacylglycerol lipase-alpha (Mus musculus) (UniProt Q6WQJ1); test: as §2; format: cell membranes; how it was run: as §1
T5 sequence (whole entry): T4 sequence (Q6WQJ1 whole entry)

| SMILES | IC50 [1] | IC50 [2] | IC50 [3] | Ratio IC50 (Mus musculus) | IC50 [4] | inhibition [5] |
| --- | --- | --- | --- | --- | --- | --- |
| CCC1CCCCN1C(=O)n1ncc(-c2ccc(-c3ccccc3)cc2)n1 (stereo not given) | – | 3980 nM | – | – | – | – |
| O=C(N1CCCCC1Cc1ccccc1)n1ncc(C2(O)CCCCC2)n1 (stereo not given) | 3160 nM | 1580 nM | – | – | – | – |
| CO[C@H]1CC[C@H](Cc2ccccc2)N(C(=O)n2ncc(C(O)(c3ccc(F)cc3)c3ccc(F)cc3)n2)C1 | 126 nM | 7.94 nM | 398 nM | 5 | 79.4 nM | Dose-dependent effect |
| O=C(N1C[C@H](O)C=C[C@@H]1Cc1ccccc1)n1ncc(C(O)(c2ccc(F)cc2)c2ccc(F)cc2)n1 | 39.8 nM | 12.6 nM | – | – | – | – |
| O=C(N1CCCCC1COc1ccc(F)cc1)n1ncc(C(O)(c2ccccc2)c2ccccc2)n1 (stereo not given) | 251 nM | 6.31 nM | – | – | – | – |
| CC(C)(O)c1cnn(C(=O)N2CCCCC2Cc2ccccc2)n1 (stereo not given) | > 10000 nM | 5010 nM | – | – | – | – |
| O=C(N1C[C@H](O)CC[C@@H]1Cc1ccccc1)n1ncc(C(O)(c2ccc(F)cc2)c2ccc(F)cc2)n1 | 158 nM | 20 nM | – | – | – | – |
| CC(O)(c1ccccc1)c1cnn(C(=O)N2CCCCC2Cc2ccccc2)n1 (stereo not given) | 3160 nM | 398 nM | – | – | – | – |
| O=C(N1CCCCC1Cc1ccccc1)n1ncc(C(O)(C2CCCCC2)C2CCCCC2)n1 (stereo not given) | 7940 nM | 100 nM | – | – | – | – |
| COC(c1ccc(F)cc1)(c1ccc(F)cc1)c1cnn(C(=O)N2CCCCC2Cc2ccccc2)n1 (stereo not given) | > 10000 nM | 12.6 nM | – | – | – | – |
| O=C(N1C[C@@H](O)CC[C@@H]1Cc1ccccc1)n1ncc(C(O)(c2ccc(F)cc2)c2ccc(F)cc2)n1 | 200 nM | 6310 nM | – | – | – | – |
| O=C(N1CCCCC1Cc1ccccc1)n1ncc(C(O)(c2ccccn2)c2ccccn2)n1 (stereo not given) | 3160 nM | 158 nM | – | – | – | – |
| O=C(N1CCCCC1COc1ccccc1)n1ncc(C(O)(c2ccccc2)c2ccccc2)n1 (stereo not given) | 158 nM | 7.94 nM | – | – | – | – |
| O=C(N1C[C@@H](O)C=C[C@@H]1Cc1ccccc1)n1ncc(C(O)(c2ccc(F)cc2)c2ccc(F)cc2)n1 | 251 nM | 20 nM | – | – | – | – |
| O=C(N1C[C@@H](OCC2CC2)CC[C@@H]1Cc1ccccc1)n1ncc(C(O)(c2ccc(F)cc2)c2ccc(F)cc2)n1 | 2510 nM | 20 nM | > 10000 nM | 145 | 79.4 nM | Dose-dependent effect |

These reach a lower IC50 [2]. Values come first.

| IC50 [1] | IC50 [2] | IC50 [3] | Ratio IC50 (Mus musculus) | IC50 [4] | inhibition [5] | SMILES |
| --- | --- | --- | --- | --- | --- | --- |
| 200 nM | 5.01 nM | – | – | – | – | O=C(N1CCCCC1COc1ccccc1)n1ncc(C(O)(c2ccc(F)cc2)c2ccc(F)cc2)n1 (stereo not given) |
| 200 nM | 5.01 nM | – | – | – | – | O=C(N1CCCCC1COc1ccc(F)cc1)n1ncc(C(O)(c2ccc(F)cc2)c2ccc(F)cc2)n1 (stereo not given) |
| 251 nM | 5.01 nM | – | – | – | – | COc1ccc(CC2CCCCN2C(=O)n2ncc(C(O)(c3ccc(F)cc3)c3ccc(F)cc3)n2)cc1 (stereo not given) |
| 158 nM | 3.16 nM | – | – | – | – | COc1cccc(CC2CCCCN2C(=O)n2ncc(C(O)(c3ccc(F)cc3)c3ccc(F)cc3)n2)c1 (stereo not given) |
| 25.1 nM | 1 nM | – | – | – | – | O=C(N1CCCCC1Cc1ccccc1)n1ncc(C(O)(c2ccc(F)cc2)c2ccc(F)cc2)n1 (stereo not given) |
| 50.1 nM | 0.794 nM | 50.1 nM | 25 | 2 nM | Dose-dependent effect | CO[C@@H]1CC[C@H](Cc2ccccc2)N(C(=O)n2ncc(C(O)(c3ccc(F)cc3)c3ccc(F)cc3)n2)C1 |
| – | 0.794 nM | – | – | – | – | O=C(N1CCCC[C@@H]1Cc1ccccc1)n1ncc(C(O)(c2ccc(F)cc2)c2ccc(F)cc2)n1 |
| 39.8 nM | 0.631 nM | 316 nM | 160 | 2 nM | Dose-dependent effect | O=C(N1C[C@H](OCC2CC2)CC[C@@H]1Cc1ccccc1)n1ncc(C(O)(c2ccc(F)cc2)c2ccc(F)cc2)n1 |
